Source: paper PMC8592288 (Bioorganic chemistry, 2021)
One block for each molecule: values may come before it.

Assays:
VDR [1] = molecular target: T1, VDR (Homo sapiens, UniProt P11473); assay: VDR-mediated transcription assay, CYP24A1-luciferase reporter in HEK293 cells; format: cell-based; details: HEK293, maximum reached before decrease due to toxicity
T1 sequence (P11473 1-427): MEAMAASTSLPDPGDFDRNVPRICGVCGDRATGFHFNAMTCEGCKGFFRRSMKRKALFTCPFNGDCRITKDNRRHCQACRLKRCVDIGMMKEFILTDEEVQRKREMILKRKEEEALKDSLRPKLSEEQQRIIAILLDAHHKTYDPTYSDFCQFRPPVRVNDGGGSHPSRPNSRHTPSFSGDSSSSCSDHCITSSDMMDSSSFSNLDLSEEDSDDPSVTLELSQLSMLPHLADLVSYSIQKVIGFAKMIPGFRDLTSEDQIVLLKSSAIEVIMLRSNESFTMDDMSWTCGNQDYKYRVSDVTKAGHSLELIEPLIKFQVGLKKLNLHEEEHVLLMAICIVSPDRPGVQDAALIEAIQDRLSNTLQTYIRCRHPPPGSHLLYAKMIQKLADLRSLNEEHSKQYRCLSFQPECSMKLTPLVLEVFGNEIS
Summary of the method: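 HEK293 cells grown in DMEM high glucose with NEAA, 10 mM HEPES and 10% FBS. Transfected with VDR-CMV and CYP24A1 promoter-luciferase plasmids (Lipofectamine LTX/PLUS) for 16 h at 37 °C. Cells replated at 400,000 cells/mL onto Matrigel-treated 384-well plates for 4 h. […] Bright-Glo luminescence; n = 8; non-linear regression.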

[2] = subcutaneous administration; cited from earlier work
HEK293 cells = assay: Viability assay, CellTiter-Glo; format: cell-based; details: HEK293, 18 h exposure
Summary of the method: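 HEK293 cells transfected and dosed as in the VDR transcription assay. After 18 h at 37 °C, 5% CO2, CellTiter-Glo luminescence measured (intracellular ATP). Eight measurements per concentration, averaged with SEM. LD50 derived by non-linear regression.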

VDR [3] = molecular target: T1, VDR; assay: VDR transcription assay in the presence of 100 nM 1,25; format: cell-based
IL-1β [4] = assay: HTRF IL1β cytokine assay, supernatant of activated RAW264.7 macrophages; format: cell-based, mouse; details: INFγ/LPS activated RAW264.7; 1,25(OH)2D3 20 nM, CTA 20 μM
PPARγ-LBD = PPARγ-LBD (Homo sapiens, UniProt P37231); assay: Fluorescence polarization coactivator binding assay; format: biochemical
Sequence of PPARγ-LBD (P37231 238-503 limits assumed, species assumed): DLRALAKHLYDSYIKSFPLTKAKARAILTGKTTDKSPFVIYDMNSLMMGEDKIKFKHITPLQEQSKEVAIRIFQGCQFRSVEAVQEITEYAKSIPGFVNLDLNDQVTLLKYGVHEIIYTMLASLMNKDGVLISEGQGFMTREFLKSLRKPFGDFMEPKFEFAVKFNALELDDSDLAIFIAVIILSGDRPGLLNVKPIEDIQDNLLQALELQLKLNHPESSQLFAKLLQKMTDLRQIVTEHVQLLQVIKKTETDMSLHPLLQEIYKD
Summary of the method: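 Mix of PPARγ-LBD (5 μM), Texas Red-labelled DRIP2 coactivator peptide (7 nM) and rosiglitazone (5 μM). Held 3 h at room temperature, then fluorescence polarization read at Ex/Em 595/615 nm. Two independent experiments in quadruplicate.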

LXR β = LXR β (Homo sapiens, UniProt P55055); assay: Gal4 hybrid reporter transcription assay in HEK293T cells; format: cell-based; details: 1 μM CTA, 16 h
Sequence of LXR β (P55055 222-460 limits assumed): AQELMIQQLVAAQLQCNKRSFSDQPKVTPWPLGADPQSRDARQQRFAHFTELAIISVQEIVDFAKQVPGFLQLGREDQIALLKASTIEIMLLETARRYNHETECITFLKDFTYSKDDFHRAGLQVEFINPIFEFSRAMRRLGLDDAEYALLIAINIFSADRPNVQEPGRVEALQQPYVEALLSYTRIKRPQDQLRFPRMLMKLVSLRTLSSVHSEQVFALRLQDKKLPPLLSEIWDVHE
Summary of the method: (§1)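 HEK293T cells transfected using Lipofectamine LTX with pFR-Luc, pRL-SV40 and pFA-CMV plasmids encoding Gal4 fusions of the human receptor LBDs. Cells then held 16 h in OptiMEM with penicillin/streptomycin, 1 μM test compound and 0.1% DMSO. Dual-Glo luciferase read-out. Controls: 0.1% DMSO, and 1 μM TO901317 or 1 μM tretinoin as reference agonists. Duplicates, four independent repeats.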

RAW264.7 cells = assay: Cytotoxicity on RAW264.7 cells, CellTiter-Glo; format: cell-based, mouse; details: RAW264.7, concentrations up to 100 μM
RARα = RARα (Homo sapiens, UniProt P10276); assay: Gal4 hybrid reporter transcription assay in HEK293T cells; format: cell-based; details: 1 μM CTA, 16 h
Sequence of RARα (P10276 183-417 limits assumed): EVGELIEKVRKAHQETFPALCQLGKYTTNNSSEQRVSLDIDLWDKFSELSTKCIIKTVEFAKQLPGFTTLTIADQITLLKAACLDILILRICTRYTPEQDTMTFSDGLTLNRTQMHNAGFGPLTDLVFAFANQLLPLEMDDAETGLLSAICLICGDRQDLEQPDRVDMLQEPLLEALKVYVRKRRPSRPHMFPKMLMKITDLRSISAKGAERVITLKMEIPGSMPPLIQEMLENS
Summary of the method: as §1

hFXR = hFXR (Homo sapiens, UniProt Q96RI1); assay: FXR transcription assay, BSEP-luciferase in HeLa cells; format: cell-based; details: 24 h
Sequence of hFXR (Q96RI1 whole entry): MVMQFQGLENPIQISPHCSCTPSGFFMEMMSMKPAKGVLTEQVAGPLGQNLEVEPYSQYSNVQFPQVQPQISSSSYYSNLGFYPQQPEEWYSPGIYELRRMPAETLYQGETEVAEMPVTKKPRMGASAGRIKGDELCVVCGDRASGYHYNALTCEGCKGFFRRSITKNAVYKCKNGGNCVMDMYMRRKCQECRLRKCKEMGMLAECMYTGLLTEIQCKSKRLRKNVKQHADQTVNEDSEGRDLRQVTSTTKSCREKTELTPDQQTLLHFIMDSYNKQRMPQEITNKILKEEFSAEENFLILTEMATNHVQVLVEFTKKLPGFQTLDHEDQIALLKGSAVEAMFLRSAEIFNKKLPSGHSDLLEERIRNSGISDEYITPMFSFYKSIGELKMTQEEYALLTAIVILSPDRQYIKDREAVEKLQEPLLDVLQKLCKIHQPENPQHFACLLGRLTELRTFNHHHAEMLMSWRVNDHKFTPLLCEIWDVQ
Sequence of hFXR (P19793 whole entry partner): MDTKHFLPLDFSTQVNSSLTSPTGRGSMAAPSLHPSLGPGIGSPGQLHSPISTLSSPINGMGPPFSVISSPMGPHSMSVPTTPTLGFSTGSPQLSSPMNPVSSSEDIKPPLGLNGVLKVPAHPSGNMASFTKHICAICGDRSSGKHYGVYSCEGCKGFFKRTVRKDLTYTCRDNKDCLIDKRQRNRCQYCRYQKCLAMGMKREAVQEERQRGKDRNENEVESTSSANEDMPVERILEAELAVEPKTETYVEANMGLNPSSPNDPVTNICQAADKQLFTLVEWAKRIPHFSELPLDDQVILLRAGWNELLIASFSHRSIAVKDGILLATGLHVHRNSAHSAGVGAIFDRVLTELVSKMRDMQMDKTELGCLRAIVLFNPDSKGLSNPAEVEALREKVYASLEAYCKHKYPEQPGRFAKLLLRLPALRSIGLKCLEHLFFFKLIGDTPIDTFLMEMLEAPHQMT
Summary of the method: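 HeLa cells grown in DMEM high glucose with 10% FCS, seeded at 8000 cells/well 24 h before transfection, then switched to 0.5% charcoal-stripped FCS. Calcium phosphate co-transfection with pcDNA3-hFXR, pSG5-hRXR, a BSEP promoter-luciferase (pGL3basic) reporter and pRL-SV40. Test compound added in 0.1% DMSO in phenol red-free medium for 24 h. Dual-Glo luciferase read-out. Controls: 0.1% DMSO and 1 μM GW4064. Triplicates, four independent repeats.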

RXRα-LBD = RXRα-LBD (Homo sapiens, UniProt P19793); assay: Fluorescence polarization coactivator binding assay; format: biochemical
Sequence of RXRα-LBD (P19793 227-458 limits assumed): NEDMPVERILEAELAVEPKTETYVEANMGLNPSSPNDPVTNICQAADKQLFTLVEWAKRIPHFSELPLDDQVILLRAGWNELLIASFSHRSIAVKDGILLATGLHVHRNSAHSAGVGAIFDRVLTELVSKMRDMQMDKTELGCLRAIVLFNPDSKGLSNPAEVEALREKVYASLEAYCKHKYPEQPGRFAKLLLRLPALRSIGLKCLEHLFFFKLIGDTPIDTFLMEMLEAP
Summary of the method: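 RXRα-LBD (1 μM) combined with Texas Red-SRC2–3 peptide (7 nM) and bexarotene (2 μM). Incubated 3 h at room temperature; polarization detected at 595/615 nm. Two independent experiments, each in quadruplicate.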

LXR α = LXR α (Homo sapiens, UniProt Q13133); assay: Gal4 hybrid reporter transcription assay in HEK293T cells; format: cell-based; details: 1 μM CTA, 16 h
Sequence of LXR α (Q13133 209-447 limits assumed): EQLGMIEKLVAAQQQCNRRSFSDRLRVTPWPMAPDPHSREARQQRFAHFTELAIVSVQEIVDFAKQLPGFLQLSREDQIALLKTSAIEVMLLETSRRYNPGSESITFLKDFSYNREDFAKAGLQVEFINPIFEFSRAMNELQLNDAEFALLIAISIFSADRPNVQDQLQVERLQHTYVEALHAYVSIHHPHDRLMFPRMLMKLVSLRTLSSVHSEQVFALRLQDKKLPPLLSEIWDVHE
Summary of the method: as §1

CYP24A1 [5] = details: at 7.5 μM; cited from earlier work
[6] = test system: ligand binding domain (LBD) of the VDR; details: two-hybrid assay; cited from earlier work
TRα-LBD = TRα-LBD (Homo sapiens, UniProt P10827); assay: Fluorescence polarization coactivator binding assay; format: biochemical
Sequence of TRα-LBD (P10827 148-410 isoform P10827-2 limits assumed): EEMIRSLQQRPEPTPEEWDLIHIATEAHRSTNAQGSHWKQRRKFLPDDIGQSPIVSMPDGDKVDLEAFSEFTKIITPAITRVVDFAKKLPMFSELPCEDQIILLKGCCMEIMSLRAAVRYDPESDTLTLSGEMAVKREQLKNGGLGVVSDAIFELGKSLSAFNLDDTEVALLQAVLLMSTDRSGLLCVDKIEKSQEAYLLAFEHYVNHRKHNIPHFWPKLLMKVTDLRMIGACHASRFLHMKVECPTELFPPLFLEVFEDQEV
Summary of the method: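 FP coactivator binding with TRα-LBD (1 μM), Texas Red-labelled SRC2–2 (7 nM) and triiodothyronine (100 nM). Incubated 3 h at room temperature; polarization read at 595/615 nm (Ex/Em). Two independent experiments, quadruplicate wells.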

iNOS = assay: RT-PCR of iNOS in IFNγ/LPS-activated RAW264.7 macrophages; format: cell-based, mouse; details: INFγ/LPS activated RAW264.7, CTA 5 and 20 μM
ERβ-LBD = ERβ-LBD (Homo sapiens, UniProt Q92731); assay: Fluorescence polarization coactivator binding assay; format: biochemical
Sequence of ERβ-LBD (Q92731 264-498 limits assumed, species assumed): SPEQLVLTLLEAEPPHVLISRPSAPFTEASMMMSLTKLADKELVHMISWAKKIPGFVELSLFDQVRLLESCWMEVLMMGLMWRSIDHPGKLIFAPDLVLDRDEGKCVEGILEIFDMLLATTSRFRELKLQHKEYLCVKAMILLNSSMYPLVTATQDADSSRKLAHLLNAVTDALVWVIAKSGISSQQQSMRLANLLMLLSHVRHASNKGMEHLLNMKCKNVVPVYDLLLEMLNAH
Summary of the method: (§2)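 For ERα and ERβ, 1 μM LBD was mixed with 7 nM Texas Red-SRC2–2 coactivator peptide and 100 nM estradiol. After 3 h at room temperature, fluorescence polarization was read at Ex/Em 595/615 nm. Two independent experiments in quadruplicate.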

GST-hPXR-LBD = GST-hPXR-LBD (Homo sapiens, UniProt O75469); assay: TR-FRET competition assay for PXR; format: binding; details: CTA at 10 or 50 μM
Sequence of GST-hPXR-LBD (O75469 146-433 limits assumed): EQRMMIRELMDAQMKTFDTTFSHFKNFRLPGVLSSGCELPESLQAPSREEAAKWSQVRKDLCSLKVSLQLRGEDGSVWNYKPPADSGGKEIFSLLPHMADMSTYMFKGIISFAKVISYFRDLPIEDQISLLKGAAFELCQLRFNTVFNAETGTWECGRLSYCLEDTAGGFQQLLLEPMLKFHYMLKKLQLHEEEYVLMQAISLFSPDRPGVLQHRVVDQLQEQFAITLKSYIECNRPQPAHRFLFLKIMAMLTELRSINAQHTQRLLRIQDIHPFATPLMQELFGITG
Summary of the method: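 TR-FRET competition in pH 7.5 buffer (50 mM Tris, 50 mM KCl, 20 mM MgCl2, 1 mM CHAPS, 0.1 mg/mL BSA, 0.05 mM DTT). Test compound added in DMSO (0.4% final); TO901317 as positive control. After 30 min, excitation 340 nm, ratio 520/490 nm ×10000. n = 8.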

CYP24A1 [7] = assay: RT-PCR of VDR target gene CYP24A1 in Caco2 cells; format: cell-based, human
ERα-LBD = ERα-LBD (Homo sapiens, UniProt P03372); assay: Fluorescence polarization coactivator binding assay; format: biochemical
Sequence of ERα-LBD (P03372 311-547 limits assumed, species assumed): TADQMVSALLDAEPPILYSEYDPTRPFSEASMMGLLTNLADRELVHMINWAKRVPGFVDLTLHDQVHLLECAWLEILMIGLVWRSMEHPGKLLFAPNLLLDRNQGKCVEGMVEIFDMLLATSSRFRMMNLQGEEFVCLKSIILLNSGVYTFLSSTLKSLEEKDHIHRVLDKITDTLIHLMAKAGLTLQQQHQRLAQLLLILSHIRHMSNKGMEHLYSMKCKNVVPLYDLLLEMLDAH
Summary of the method: as §2

GST-CAR-LBD = GST-CAR-LBD (Homo sapiens, UniProt Q14994); assay: TR-FRET coactivator binding assay for CAR; format: biochemical; details: CTA at 10 or 50 μM
Sequence of GST-CAR-LBD (Q14994 109-352 limits assumed): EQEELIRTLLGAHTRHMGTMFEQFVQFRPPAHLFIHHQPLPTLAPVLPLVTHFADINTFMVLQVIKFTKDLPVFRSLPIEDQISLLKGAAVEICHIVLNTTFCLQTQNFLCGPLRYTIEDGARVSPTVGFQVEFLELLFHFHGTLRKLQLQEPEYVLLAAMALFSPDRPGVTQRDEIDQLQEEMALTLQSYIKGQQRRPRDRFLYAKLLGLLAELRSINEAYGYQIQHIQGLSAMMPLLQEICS

RAW264.7 = assay: Griess assay, NO in IFNγ/LPS-activated RAW264.7 macrophages; format: cell-based, mouse; details: INFγ/LPS activated RAW264.7; 1,25(OH)2D3 20 nM, CTA 5 and 20 μM; 24-hour treatment
TRβ-LBD = TRβ-LBD (Homo sapiens, UniProt P10828); assay: Fluorescence polarization coactivator binding assay; format: biochemical
Sequence of TRβ-LBD (P10828 217-461 limits assumed): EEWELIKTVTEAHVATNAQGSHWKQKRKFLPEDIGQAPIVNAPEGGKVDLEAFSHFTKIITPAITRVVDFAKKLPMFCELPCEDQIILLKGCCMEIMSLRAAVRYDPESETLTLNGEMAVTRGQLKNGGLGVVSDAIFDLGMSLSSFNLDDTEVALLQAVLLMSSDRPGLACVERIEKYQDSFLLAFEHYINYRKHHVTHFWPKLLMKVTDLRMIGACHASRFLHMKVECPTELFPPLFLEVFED
Summary of the method: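 TRβ-LBD used at 0.8 μM, with 7 nM Texas Red-SRC2–2 peptide and 1 μM triiodothyronine. Incubated 3 h at room temperature; fluorescence polarization measured at Ex/Em 595/615 nm. Two independent experiments in quadruplicate.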

IL-1β [8] = assay: RT-PCR of IL-1β in IFNγ/LPS-activated RAW264.7 macrophages; format: cell-based, mouse; details: INFγ/LPS activated RAW264.7, CTA 5 and 20 μM
AR-LBD = AR-LBD (Homo sapiens, UniProt P10275); assay: Fluorescence polarization coactivator binding assay; format: biochemical
Sequence of AR-LBD (P10275 669-900 limits assumed): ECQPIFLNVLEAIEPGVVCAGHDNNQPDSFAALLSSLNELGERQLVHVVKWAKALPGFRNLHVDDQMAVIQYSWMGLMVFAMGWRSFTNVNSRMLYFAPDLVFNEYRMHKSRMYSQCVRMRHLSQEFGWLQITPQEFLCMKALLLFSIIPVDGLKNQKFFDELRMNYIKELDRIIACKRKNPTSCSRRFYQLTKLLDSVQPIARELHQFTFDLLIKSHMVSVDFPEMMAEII
Summary of the method: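 Coactivator recruitment read by fluorescence polarization. AR-LBD at 5 μM with 7 nM Texas Red-labelled SRC2–3 peptide and 100 nM dihydrotestosterone. Incubated 3 h at room temperature, then read at Ex/Em 595/615 nm. Two independent experiments, each in quadruplicate.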

[9] = molecular target: T2, Danio Rerio vitamin D receptor ligand binding domain (Danio rerio, UniProt Q9PTN2 156-453); assay: crystal structure
T2 sequence (looked up): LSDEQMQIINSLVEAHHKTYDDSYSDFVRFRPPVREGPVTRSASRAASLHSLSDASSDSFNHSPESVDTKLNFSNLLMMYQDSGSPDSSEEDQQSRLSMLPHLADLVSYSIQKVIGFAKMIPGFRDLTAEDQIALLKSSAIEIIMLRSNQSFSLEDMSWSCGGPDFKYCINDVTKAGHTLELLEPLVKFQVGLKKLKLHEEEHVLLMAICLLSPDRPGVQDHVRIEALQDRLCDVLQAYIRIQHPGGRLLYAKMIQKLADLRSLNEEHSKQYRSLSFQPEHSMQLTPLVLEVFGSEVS

Molecule: C=C1/C(=C\C=C2/CCC[C@]3(C)[C@@H]([C@H](C)CC(=O)OC)CC[C@@H]23)C[C@@H](O)C[C@@H]1O [CTA-ME, Methyl (R)-3-((1R,3aS,7aR,E)-4-((Z)-2-((3S,5R)-3,5-dihydroxy-2-methylenecyclohexylidene)ethylidene)-7a-methyloctahydro-1H-inden-1-yl)butanoate]
level of activation of gene expression in comparison to 100 nM 1,25(OH)2D3 (VDR [1]): 30%
antirachitic activity [2]: antirachitic activity
LD50 (Cell-titer Glo viability) (HEK293 cells): 13.9 µM
IC50 (VDR [3]): 8.16 µM

Molecule: C=C1/C(=C\C=C2/CCC[C@]3(C)[C@@H]([C@H](C)CC(=O)O)CC[C@@H]23)C[C@@H](O)C[C@@H]1O [CTA, (R)-3-((1R,3aS,7aR,E)-4-((Z)-2-((3S,5R)-3,5-dihydroxy-2-methylenecyclohexylidene)ethylidene)-7a-methyloctahydro-1H-inden-1-yl)butanoic acid]
IL-1β protein (HTRF) (IL-1β [4]): Reduced IL-1β protein
activation of peroxisome proliferator-activated receptor (PPARγ-LBD): not activated
activation of liver X receptor β (LXR β): not activated
cytotoxic effects (luminescence viability assay) (RAW264.7 cells): absence of any cytotoxic effects
activation of retinoic acid receptor (RARα): not activated
activation of farnesoid X receptor (hFXR): not activated
activation of retinoid X receptor (RXRα-LBD): not activated
level of activation of gene expression in comparison to 100 nM 1,25(OH)2D3 (VDR [1]): 30%
activation of liver X receptor α (LXR α): not activated
CYP24A1 upregulation in DU145 cells (CYP24A1 [5]): 9 fold
recruitment of SRC-1 to VDR LBD [6]: induces recruitment of SRC-1
activation of thyroid receptor TRα (TRα-LBD): not activated
iNOS gene transcription (RT-PCR) (iNOS): reduction of gene transcription was observed
activation of estrogen receptor ERβ (ERβ-LBD): not activated
binding to PXR (GST-hPXR-LBD): did not bind
antirachitic activity [2]: antirachitic activity
expression of CYP24A1 in the presence of 1,25(OH)2D3 (CYP24A1 [7]; Caco2, 18 h, co-treatment with 1,25(OH)2D3): strongly induced
CYP24A1 upregulation compared to lithocholic acid at 10 μM (CYP24A1 [7]; intestinal cells (Caco2), CTA at 10 μM): 100 fold
activation of estrogen receptor ERα (ERα-LBD): not activated
induction of CAR-coactivator interactions (GST-CAR-LBD): did not bind to PXR or induce CAR-coactivator interactions
production of NO in comparison to vehicle (RAW264.7): significant reduction
LD50 (Cell-titer Glo viability) (HEK293 cells): 96.0 µM
activation of thyroid receptor TRβ (TRβ-LBD): not activated
IC50 (VDR [3]): 72.2 µM
IL-1β gene transcription (RT-PCR) (IL-1β [8]): reduction of gene transcription was observed
activation of androgen receptor (AR-LBD): not activated

Molecule: C=C1/C(=C\C=C2/CCC[C@]3(C)[C@@H]([C@H](C)CCCC(C)(C)O)CC[C@@H]23)C[C@@H](O)C[C@@H]1O [1,25(OH)2D3, 1α,25-dihydroxyvitamin D3, reference compound]
IL-1β protein (HTRF) (IL-1β [4]): Reduced IL-1β protein
production of NO in comparison to vehicle (RAW264.7): reduced the production of NO

binding result [9]: binds
Molecule: NHPMLMNLLKDN [coactivator MED1 NR2 peptide]
